This is an account of results in ChEMBL document CHEMBL4715721, “Synthesis and optimization of novel allylated mono-carbonyl analogs of curcumin (MACs) act as potent anti-inflammatory agents against LPS-induced acute lung injury (ALI) in rats” (Eur J Med Chem, 2016).

Series [1] concerns RAW264.7. The series can be described thus: Antiinflammatory activity in mouse RAW264.7 cells assessed as decrease in LPS-induced IL-6 secretion at 10 microM incubated for 30 mins followed by LPS stimulation and measured after 24 hrs by ELISA relative to control. The class given is functional. Conditions: RAW264.7, 24.5 h, time 1470 min. Summed up:
(§1)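 RAW264.7 cells in DMEM with 10% FBS at 37 °C, 5% CO₂; pretreated with 10 μM for 30 min, then LPS 0.5 μg/mL for 24 h. Medium TNF-α and IL-6 measured by ELISA and normalized to total protein of viable cells; percent inhibition, mean ± SD of three experiments.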
On the technique in general: In an ELISA, binding on a coated surface is turned into a signal by an enzyme label.

Series [2] in a line: Cytotoxicity against human HL7702 cells assessed as cell survival rate at 10 uM incubated for 24 hrs by MTT assay. The class given is cell-based. To be noted: HL7702 (L02) cells, read-out: Activity. The procedure, abridged:
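HL-7702 human normal hepatic cells exposed to 10 μM compound for 24 h; viability measured by MTT assay and given as survival rate, mean ± SD of three experiments.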
On the technique in general: Tetrazolium dyes change colour on reduction, which living cells bring about.

Series [3] is described as follows: (§2) Cytotoxicity against mouse RAW264.7 cells assessed as cell survival rate at 10 uM. The class given is cell-based. Conditions: RAW264.7 cells, read-out: Activity.
Series [4] concerns RAW264.7. The series is described as §2. The class given is cell-based. To be noted: raw264.7, 10 µM.
Series [5] has as its system RAW264.7. In words: Antiinflammatory activity in mouse RAW264.7 cells assessed as decrease in LPS-induced TNF-alpha secretion at 10 microM incubated for 30 mins followed by LPS stimulation and measured after 24 hrs by ELISA relative to control. To be noted: RAW264.7, 24.5 h, time 1470 min. In kind it is functional. Summed up: as §1
Series [6] is described as follows: Octanol-water partition coefficient, logP of compound. In kind it is physicochemical.
The test system of series [7] is RAW264.7. The series can be described thus: Antiinflammatory activity in mouse RAW264.7 cells assessed as decrease in LPS-induced IL-6 secretion incubated for 30 mins followed by LPS stimulation and measured after 24 hrs by ELISA. The class given is functional, cell-based. Conditions: dose 1-10 µM, time 1470.0 min. The procedure, abridged: (§3)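 RAW264.7 cells seeded at 4.0×10^5/plate overnight; pretreated at 1, 2.5, 5 or 10 μM for 30 min, then with or without LPS 0.5 μg/mL for 24 h. Medium IL-6 and TNF-α measured by ELISA and normalized to total protein; percent of LPS control, mean ± SEM of three independent experiments.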

Series [8] has as its system RAW264.7. In words: Antiinflammatory activity in mouse RAW264.7 cells assessed as decrease in LPS-induced TNF-alpha secretion incubated for 30 mins followed by LPS stimulation and measured after 24 hrs by ELISA. The class given is functional, cell-based. To be noted: dose 1-10 µM, time 1470.0 min. Summed up:
as §3

Series [9] can be described thus: Chemical stability of compound in PBS buffer containing 5% DMSO at pH 7.4 measured every 5 mins for 25 mins by UV-Vis absorption spectral analysis. In kind it is physicochemical. To be noted: pH 7.4, 25 min. Summed up:
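Compound diluted from 1 mM stock in phosphate buffer pH 7.4 containing 5% DMSO; UV-visible spectra recorded from 250 to 600 nm at 25 °C in a 1 cm quartz cuvette, every 5 min for 25 min.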

Series [10] is described as follows: Aqueous kinetic solubility of compound at pH 7.4. In kind it is physicochemical. Conditions: read-out: Kinetic_solubility.

SMILES strings stand for the structures. ≈ marks a conversion by molar mass, not a printed value.

As a reminder, the inhibition is the change of the read-out against control, counted positive when it falls. Take `C=CCc1cc(/C=C2\CN(S(=O)(=O)c3ccccc3)C/C(=C\c3ccc(O)c(CC=C)c3)C2=O)ccc1O`: the inhibition at 10 µM in the series with RAW264.7 [1] came to 24.8%. Moreover, the viability at 24 h, 10 µM in [2] was determined as 63.4%. Moreover, in series [3], the viability at 10 µM was under 70%.

For `C=CCc1cc(/C=C2\CN(C(=O)c3c(Cl)cccc3Cl)C/C(=C\c3ccc(O)c(CC=C)c3)C2=O)ccc1O`, in the series with RAW264.7 [1], the inhibition at 10 µM is 79.6%. Besides, the viability at 24 h, 10 µM in [2] amounted to 79.6%. The Activity result in the series on RAW264.7 [4] is listed as “Non-Toxic”.

Broadly, the logP is the decadic logarithm of the partition coefficient of the neutral form, usually between octanol and water. With `C=CCc1cc(/C=C2\CN(C3CC3)C/C(=C\c3ccc(N(CC)CC)cc3)C2=O)ccc1O`, the results for the inhibition at 10 µM with RAW264.7 [1] and in the series on RAW264.7 [5] were 71.9% and 32.1%, respectively. The viability at 24 h, 10 µM in series [2] was 94%. Also, in series [6], the logP amounted to 4.08.

Consider `C=CCc1cc(/C=C2\CN(C(=O)c3ccc(F)cc3)C/C(=C\c3ccc(O)c(CC=C)c3)C2=O)ccc1O`, for which the inhibition at 10 µM with RAW264.7 [1] was determined as 86.8%. The viability at 24 h, 10 µM in [2] turned out to be 78%. Besides, in the series with RAW264.7 [4], the Activity result is recorded as “Non-Toxic”.

On to `C=CCc1cc(/C=C2\CN(C3CC3)C/C(=C\c3ccc(O)c(CC=C)c3)C2=O)ccc1O`, for which the inhibition at 10 µM was determined as 77.5% in the series with RAW264.7 [1] and 39.5% in the series on RAW264.7 [5]. Besides, in series [2], the viability at 24 h, 10 µM is 76.2%. The inhibition result in the series on RAW264.7 [7] and in the series with RAW264.7 [8] was “Dose-dependent effect” in each case. Moreover, the Stabilty result in series [9] is “Stable”. The Activity result with RAW264.7 [4] is “Non-Toxic”.

For the molecule `C=CCc1cc(/C=C2\CN(CC)C/C(=C\c3ccc(O)c(CC=C)c3)C2=O)ccc1O`, in the series on RAW264.7 [1], the inhibition at 10 µM was 67.6%. In addition, the viability at 24 h, 10 µM in series [2] worked out at 79.6%. Besides, the Activity entry in the series with RAW264.7 [4] is reported as “Non-Toxic”.

As to `C=CCc1cc(/C=C2\CN(C(=O)c3ccc(Cl)cc3)C/C(=C\c3ccc(O)c(CC=C)c3)C2=O)ccc1O`, in the series on RAW264.7 [1], the inhibition at 10 µM was determined as 89.2%. For the same molecule, the viability at 24 h, 10 µM in [2] came out at 66.2%. The viability at 10 µM in series [3] is under 70%.

Turning to `C=CCc1cc(/C=C2\CN(C3CC3)C/C(=C\c3ccc(N4CCOCC4)cc3)C2=O)ccc1O`, the inhibition at 10 µM in the series with RAW264.7 [1] was 59.8%; with RAW264.7 [5], 8.19%. Further, the viability at 24 h, 10 µM in series [2] is 94.3%. Further, the logP in [6] worked out at 3.21. Also, the solubility kinetic in series [10] came to 19.4 mg/mL (≈ 42.5 mM).

`C=CCc1cc(/C=C2\CN(C(=O)c3ccc(C)cc3)C/C(=C\c3ccc(O)c(CC=C)c3)C2=O)ccc1O`: the inhibition at 10 µM in the series with RAW264.7 [1] was found to be 81.5%. In addition, the viability at 24 h, 10 µM in [2] was 70.1%. Also, in the series with RAW264.7 [4], the Activity result was “Non-Toxic”.

Take `C=CCc1cc(/C=C2\CNC/C(=C\c3ccc(O)c(CC=C)c3)C2=O)ccc1O`: in the series on RAW264.7 [1], the inhibition at 10 µM turned out to be 44.4%. The viability at 24 h, 10 µM in series [2] stood at 77.9%. Besides, the Activity result in the series on RAW264.7 [4] is listed as “Non-Toxic”.

As for `C=CCc1cc(/C=C2\CN(C)C/C(=C\c3ccc(O)c(CC=C)c3)C2=O)ccc1O`, in the series with RAW264.7 [1], the inhibition at 10 µM turned out to be 57.1%. Further, the viability at 24 h, 10 µM in series [2] is 80.3%. In addition, in the series with RAW264.7 [4], the Activity entry was “Non-Toxic”.

For `C=CCc1cc(/C=C2\CN(C3CC3)C/C(=C\c3ccc(N(C)C)cc3)C2=O)ccc1O`, the inhibition at 10 µM is 74.4% in the series on RAW264.7 [1] and 35% with RAW264.7 [5]. Besides, the viability at 24 h, 10 µM in [2] came out at 89.4%. This molecule came in with a logP in series [6] of 3.5. For the same molecule, the solubility kinetic in series [10] was determined as 17.1 mg/mL (≈ 41.2 mM).

With `C=CCc1cc(/C=C2\CN(C3CC3)C/C(=C\c3ccc(N4CCCC4)cc3)C2=O)ccc1O`, the inhibition at 10 µM with RAW264.7 [1] is 49.9%; in the series on RAW264.7 [5], 17.6%. Also, the viability at 24 h, 10 µM in [2] is 95.5%. In series [6], the log partition coefficient (logP) is 4.33.

`C=CCc1cc(/C=C2\CN(CCC)C/C(=C\c3ccc(O)c(CC=C)c3)C2=O)ccc1O`: in the series on RAW264.7 [1], the inhibition at 10 µM worked out at 76.1%. Moreover, the viability at 24 h, 10 µM in series [2] was determined as 75.2%. Further, the Activity result in the series with RAW264.7 [4] is recorded as “Non-Toxic”.

Regarding `C=CCc1cc(/C=C2\CN(Cc3ccccc3)C/C(=C\c3ccc(O)c(CC=C)c3)C2=O)ccc1O`, in the series on RAW264.7 [1], the inhibition at 10 µM is 45.8%. In addition, in series [2], the viability at 24 h, 10 µM worked out at 62.1%. Further, the viability at 10 µM in [3] was under 70%.

As to `C=CCc1cc(/C=C2\CN(C(C)C)C/C(=C\c3ccc(O)c(CC=C)c3)C2=O)ccc1O`, the inhibition at 10 µM in the series with RAW264.7 [1] was 71.6%. Also, in series [2], the viability at 24 h, 10 µM came to 85.1%. In the series with RAW264.7 [4], the Activity result is reported as “Non-Toxic”.

In the case of `C=CCc1cc(/C=C/C(=O)/C=C/c2ccc(O)c(CC=C)c2)ccc1O`, the inhibition at 10 µM stood at 59.6% with RAW264.7 [1] and 7.15% with RAW264.7 [5]. Also, the viability at 24 h, 10 µM in series [2] was determined as 73.3%. For the same molecule, in series [9], the Stabilty entry was “Stable”. Moreover, the Activity result with RAW264.7 [4] is “Non-Toxic”.
